ChEMBL document CHEMBL1157537 (J Med Chem, 2008)
The source made the active and inactive calls. The rule behind the calls is not given here.

Columns and labels:
[1] = organism: Rattus norvegicus; test: Progestational activity in estrone-treated ovariectomized rat assessed as reduction of breast alveolar bud proliferation; assay type: functional, organism-based
Summary of the method: (§1)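 Ovariectomized rats were treated with estrone, alone or combined with test progestin, and compared with vehicle and estrone-only groups. Endpoints were uterine epithelial cell height, vaginal epithelial thickness and mammary alveolar bud proliferation.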

[2] = molecular target: T1, Mineralocorticoid receptor (Homo sapiens) (UniProt P08235); test: Antagonist activity at human mineralocorticoid receptor relative to aldosterone; assay type: functional
T1 sequence (whole entry): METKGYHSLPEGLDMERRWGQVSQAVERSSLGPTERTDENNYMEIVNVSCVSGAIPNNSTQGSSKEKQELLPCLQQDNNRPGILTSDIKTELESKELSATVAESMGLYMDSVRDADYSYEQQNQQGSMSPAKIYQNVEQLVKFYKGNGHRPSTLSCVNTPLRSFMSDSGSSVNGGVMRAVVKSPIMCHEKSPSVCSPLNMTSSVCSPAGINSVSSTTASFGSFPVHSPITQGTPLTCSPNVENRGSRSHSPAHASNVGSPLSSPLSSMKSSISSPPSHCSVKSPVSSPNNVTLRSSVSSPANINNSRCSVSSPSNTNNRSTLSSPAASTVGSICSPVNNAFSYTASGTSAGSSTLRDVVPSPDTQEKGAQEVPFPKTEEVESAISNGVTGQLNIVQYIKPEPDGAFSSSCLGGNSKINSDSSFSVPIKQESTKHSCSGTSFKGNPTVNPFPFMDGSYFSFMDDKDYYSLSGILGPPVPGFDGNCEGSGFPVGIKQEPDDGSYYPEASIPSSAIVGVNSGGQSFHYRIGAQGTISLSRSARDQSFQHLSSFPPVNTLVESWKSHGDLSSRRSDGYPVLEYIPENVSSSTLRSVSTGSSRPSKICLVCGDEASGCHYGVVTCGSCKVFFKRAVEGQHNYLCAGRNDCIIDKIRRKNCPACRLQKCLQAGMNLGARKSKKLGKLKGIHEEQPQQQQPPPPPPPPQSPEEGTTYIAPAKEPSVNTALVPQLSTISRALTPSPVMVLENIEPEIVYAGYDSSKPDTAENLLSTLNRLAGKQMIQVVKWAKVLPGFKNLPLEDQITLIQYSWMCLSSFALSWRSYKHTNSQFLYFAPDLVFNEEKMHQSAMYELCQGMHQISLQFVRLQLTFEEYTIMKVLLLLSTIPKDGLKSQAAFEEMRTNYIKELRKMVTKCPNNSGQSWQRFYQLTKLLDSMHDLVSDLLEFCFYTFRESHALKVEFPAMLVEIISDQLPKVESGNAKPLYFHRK

[3] = molecular target: T2, Estrogen receptor (Homo sapiens) (UniProt P03372); test: Agonist activity at human estrogen receptor alpha relative to 17-beta-estradiol; assay type: functional
T2 sequence (whole entry): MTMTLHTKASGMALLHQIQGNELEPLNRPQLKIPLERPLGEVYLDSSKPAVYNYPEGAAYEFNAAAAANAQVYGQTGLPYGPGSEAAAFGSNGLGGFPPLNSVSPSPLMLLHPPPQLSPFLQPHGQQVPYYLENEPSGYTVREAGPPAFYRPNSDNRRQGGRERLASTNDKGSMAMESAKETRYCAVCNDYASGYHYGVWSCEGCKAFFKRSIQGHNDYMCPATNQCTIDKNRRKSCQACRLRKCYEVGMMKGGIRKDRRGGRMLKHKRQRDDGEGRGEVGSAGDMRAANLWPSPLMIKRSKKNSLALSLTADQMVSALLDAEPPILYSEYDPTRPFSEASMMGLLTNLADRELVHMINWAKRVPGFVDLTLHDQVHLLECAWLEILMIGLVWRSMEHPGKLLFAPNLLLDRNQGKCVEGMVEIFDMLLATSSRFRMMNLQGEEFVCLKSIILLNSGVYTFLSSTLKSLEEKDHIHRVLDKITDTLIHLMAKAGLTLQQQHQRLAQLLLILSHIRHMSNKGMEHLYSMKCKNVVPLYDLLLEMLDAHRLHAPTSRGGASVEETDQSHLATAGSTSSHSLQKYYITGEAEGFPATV

[4] = molecular target: T1, Mineralocorticoid receptor (Homo sapiens); test: Agonist activity at human mineralocorticoid receptor relative to aldosterone; assay type: functional
[5] = organism: Rattus norvegicus; test: Progestational activity in estrone-treated ovariectomized rat assessed as inhibition of medroxyprogesterone acetate-induced effect on vaginal epithelial thickness; assay type: functional, organism-based
Summary of the method: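 Antagonist mode of the estrone-treated ovariectomized rat multi-endpoint model: compound was combined with MPA plus estrone, with vehicle and estrone-only groups. Endpoints were uterine epithelial cell height, vaginal epithelial thickness and mammary alveolar bud proliferation.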

[6] = molecular target: T3, Progesterone receptor (Homo sapiens) (UniProt P06401); test: Agonist activity at human progesterone receptor relative to progesterone; assay type: functional
T3 sequence (whole entry): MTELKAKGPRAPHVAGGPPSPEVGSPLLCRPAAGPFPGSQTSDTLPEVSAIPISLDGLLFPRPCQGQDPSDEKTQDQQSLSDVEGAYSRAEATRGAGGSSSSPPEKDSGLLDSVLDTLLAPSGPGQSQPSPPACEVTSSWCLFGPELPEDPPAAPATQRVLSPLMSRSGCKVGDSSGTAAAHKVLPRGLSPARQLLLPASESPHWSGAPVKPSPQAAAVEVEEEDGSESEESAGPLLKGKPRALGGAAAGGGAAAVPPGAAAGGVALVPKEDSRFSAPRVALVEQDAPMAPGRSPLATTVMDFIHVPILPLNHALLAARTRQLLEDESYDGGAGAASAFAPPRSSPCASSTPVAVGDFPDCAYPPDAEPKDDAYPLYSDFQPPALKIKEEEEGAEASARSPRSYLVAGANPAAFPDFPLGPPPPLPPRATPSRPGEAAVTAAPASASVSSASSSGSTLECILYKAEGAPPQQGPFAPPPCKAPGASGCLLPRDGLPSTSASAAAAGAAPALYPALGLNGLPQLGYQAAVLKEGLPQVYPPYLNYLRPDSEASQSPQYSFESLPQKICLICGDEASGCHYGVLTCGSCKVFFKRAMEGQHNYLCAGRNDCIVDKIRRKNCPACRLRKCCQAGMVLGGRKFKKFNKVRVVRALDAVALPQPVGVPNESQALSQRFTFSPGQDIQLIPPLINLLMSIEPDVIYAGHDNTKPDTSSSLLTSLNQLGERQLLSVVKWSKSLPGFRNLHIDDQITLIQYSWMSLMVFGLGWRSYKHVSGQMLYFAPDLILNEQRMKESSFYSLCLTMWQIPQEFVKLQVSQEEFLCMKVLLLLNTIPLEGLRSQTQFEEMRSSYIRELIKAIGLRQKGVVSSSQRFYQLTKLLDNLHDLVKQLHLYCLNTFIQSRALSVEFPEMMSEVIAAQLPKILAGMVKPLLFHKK

[7] = test system: Oryctolagus cuniculus; test: Progestational activity in New Zealand white rabbit uterine epithelium at 0.10 mg/kg, po after 3 days by Clauberg-McPhail assay; assay type: functional, organism-based; design: dose 0.1 mg/kg
[8] = organism: Rattus norvegicus; test: Progestational activity in estrone-treated ovariectomized rat assessed as effect on vaginal epithelial thickness; assay type: functional, organism-based; summary of the method: as §1
[9] = organism: Rattus norvegicus; test: Progestational activity in estrone-treated ovariectomized rat assessed as effect on uterine epithelial cell height; assay type: functional, organism-based; summary of the method: as §1

Efficacy [2]: 93% | Efficacy [3]: 5% | Efficacy [4]: 8% | Efficacy [6]: 145%
Structure (SMILES): CC1=C[C@@H]([C@@H]2Oc3c(F)cc(F)cc3-c3ccc4c(c32)C(C)=CC(C)(C)N4)CCC1 (stereo in doubt; (-)-5c)
Activity [1]: Active | Activity [5]: inactive | Activity [7]: Active | Activity [8]: Active | Activity [9]: Active
